In paper PMC3242808 (The Journal of neuroscience : the official journal of the …, 2011):
Where “and” joins values, the source holds several entries; their conditions need not be identical. Identical values can stand only once.

What was measured:
TRPV1 [1] = assay type: cell-based, mouse; settings: capsaicin 1 μM
CD1 mice [2] = experiment: Capsaicin-induced spontaneous pain; assay type: in vivo, mouse; settings: capsaicin 1 μg; for Capsaicin-induced nocifensive behaviors: 10 ng intraplantar; for Capsaicin-induced pain: 10 μg intraplantar
TRPA1 [3] = target: TRPA1 (Mus musculus, UniProt Q8BLA8); experiment: Whole-cell patch clamp of AITC-induced TRPA1 currents in dissociated DRG neurons; assay type: cell-based; settings: for Effect on TRPA1 currents: AITC (300 μM)-induced current; for IC50: read-out: TRPA1 IC50, TRPA1 current induced by AITC (300 μM), DRG neurons
CD1 mice [4] = experiment: AITC-induced spontaneous pain; assay type: in vivo, mouse; settings: AITC 1 μg; for AITC-induced pain: 10 μg intraplantar; for AITC-induced nocifensive behaviors: 10 ng intraplantar
TRPV1 [5] = target: TRPV1 (Mus musculus, UniProt Q704Y3); assay type: cell-based; settings: for IC50: read-out: TRPV1 IC50
[6] = system: C-fiber-evoked field potentials in the dorsal horn; experiment: Spinal cord LTP of C-fiber-evoked field potentials in anesthetized mice; assay type: in vivo, mouse; settings: 10 ng intrathecal, 2 h after LTP induction
Procedure, shortened: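 Mice under urethane (1.5 g/kg i.p.), laminectomy at T13–L1. Bipolar sciatic nerve stimulation; C-fiber field potentials recorded in ipsilateral L4–L5 dorsal horn at 100–300 μm depth. Test pulses (2× threshold, 0.5 ms) every 5 min for >40 min, then tetanus (5× threshold, 100 Hz, 1 s, four trains, 10 s apart). Test compound 10 ng i.t. via PE5 catheter 2 h post-induction; n = 5; two-way ANOVA.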

[7] = system: lamina II neurons of spinal cord slices; experiment: Patch clamp of basal sEPSCs in lamina II neurons of spinal cord slices; assay type: cell-based, mouse; settings: RvD2 alone, 1 ng/ml
Procedure, shortened: (§1)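 Transverse L4–L5 spinal cord slices (400–600 μm) from CD1 mice aged 4–6 weeks, perfused with Krebs solution gassed with 95% O2/5% CO2 at 37°C. Whole-cell sEPSCs recorded from lamina IIo neurons held at −70 mV with K-gluconate internal solution at pH 7.4. Signals filtered at 2 kHz and digitized at 5 kHz. Frequency ratio taken against pretreatment baseline, with AITC at […]; n = 5–9 neurons.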

[8] = system: lamina II neurons of spinal cord slices; experiment: sEPSCs in spinal cord slices from CFA-inflamed mice; assay type: cell-based, mouse; settings: 1 ng/ml; slices from CFA-inflamed mice (one day)
Procedure, shortened: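 CD1 mice received CFA intraplantar (20 μl, 1 mg/ml) and were sliced 1 d later. Slices were compared with ones from noninflamed mice. L4–L5 transverse slices (400–600 μm) were perfused with Krebs solution at 37°C. Whole-cell recording from lamina IIo neurons held at −70 mV. sEPSC frequency and amplitude measured with test compound at 1 ng/ml; n = 5 neurons.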

CD1 mice [9] = experiment: Carrageenan-induced inflammatory pain; assay type: in vivo, mouse; settings: 10 ng intraplantar
TRPA1 [10] = experiment: AITC-induced sEPSC frequency increase in lamina II neurons of spinal cord slices; assay type: cell-based, mouse; settings: AITC 300 μM
Procedure, shortened: as §1

CD1 mice [11] = experiment: Formalin test; assay type: in vivo, mouse; settings: 0.01 ng intrathecal
CD1 mice [12] = experiment: Rota-Rod test of motor function; assay type: in vivo, mouse; settings: 10 ng i.t., naive animals
CD1 mice [13] = experiment: CFA-induced persistent inflammatory pain; assay type: in vivo, mouse; settings: 10 ng intrathecal, 3 days after CFA
[14] = GDPβS 2.5 mM, 8 min, RvD2 1 ng/ml
[15] = PTX 0.5 μg/ml, 18 h, RvD2 1 ng/ml
[16] = TRPV1 current induced by capsaicin (100 nM), DRG neurons

Chain of TRPV1 (Mus musculus, UniProt Q704Y3) (Q704Y3 whole entry): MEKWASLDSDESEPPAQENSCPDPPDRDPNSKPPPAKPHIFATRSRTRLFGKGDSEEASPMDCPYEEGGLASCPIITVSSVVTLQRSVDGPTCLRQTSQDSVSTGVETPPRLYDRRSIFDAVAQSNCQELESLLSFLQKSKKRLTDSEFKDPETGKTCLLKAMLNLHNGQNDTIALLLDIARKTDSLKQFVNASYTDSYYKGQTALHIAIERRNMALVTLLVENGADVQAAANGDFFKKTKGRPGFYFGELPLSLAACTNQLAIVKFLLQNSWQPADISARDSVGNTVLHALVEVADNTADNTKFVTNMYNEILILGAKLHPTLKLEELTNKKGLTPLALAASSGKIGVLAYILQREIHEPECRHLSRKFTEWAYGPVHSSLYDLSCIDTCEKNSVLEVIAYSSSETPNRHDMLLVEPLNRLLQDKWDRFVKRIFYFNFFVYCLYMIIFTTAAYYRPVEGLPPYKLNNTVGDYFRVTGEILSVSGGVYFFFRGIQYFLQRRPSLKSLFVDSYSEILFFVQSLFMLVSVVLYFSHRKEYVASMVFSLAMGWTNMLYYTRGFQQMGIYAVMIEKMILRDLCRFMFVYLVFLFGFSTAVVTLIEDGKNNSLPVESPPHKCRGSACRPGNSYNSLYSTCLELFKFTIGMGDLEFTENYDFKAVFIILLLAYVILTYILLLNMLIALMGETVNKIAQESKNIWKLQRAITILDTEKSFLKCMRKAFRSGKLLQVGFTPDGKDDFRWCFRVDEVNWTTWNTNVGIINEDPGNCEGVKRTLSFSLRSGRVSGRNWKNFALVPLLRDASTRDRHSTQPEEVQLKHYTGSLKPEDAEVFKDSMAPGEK
Chain of TRPA1 (Mus musculus, UniProt Q8BLA8) (Q8BLA8 whole entry): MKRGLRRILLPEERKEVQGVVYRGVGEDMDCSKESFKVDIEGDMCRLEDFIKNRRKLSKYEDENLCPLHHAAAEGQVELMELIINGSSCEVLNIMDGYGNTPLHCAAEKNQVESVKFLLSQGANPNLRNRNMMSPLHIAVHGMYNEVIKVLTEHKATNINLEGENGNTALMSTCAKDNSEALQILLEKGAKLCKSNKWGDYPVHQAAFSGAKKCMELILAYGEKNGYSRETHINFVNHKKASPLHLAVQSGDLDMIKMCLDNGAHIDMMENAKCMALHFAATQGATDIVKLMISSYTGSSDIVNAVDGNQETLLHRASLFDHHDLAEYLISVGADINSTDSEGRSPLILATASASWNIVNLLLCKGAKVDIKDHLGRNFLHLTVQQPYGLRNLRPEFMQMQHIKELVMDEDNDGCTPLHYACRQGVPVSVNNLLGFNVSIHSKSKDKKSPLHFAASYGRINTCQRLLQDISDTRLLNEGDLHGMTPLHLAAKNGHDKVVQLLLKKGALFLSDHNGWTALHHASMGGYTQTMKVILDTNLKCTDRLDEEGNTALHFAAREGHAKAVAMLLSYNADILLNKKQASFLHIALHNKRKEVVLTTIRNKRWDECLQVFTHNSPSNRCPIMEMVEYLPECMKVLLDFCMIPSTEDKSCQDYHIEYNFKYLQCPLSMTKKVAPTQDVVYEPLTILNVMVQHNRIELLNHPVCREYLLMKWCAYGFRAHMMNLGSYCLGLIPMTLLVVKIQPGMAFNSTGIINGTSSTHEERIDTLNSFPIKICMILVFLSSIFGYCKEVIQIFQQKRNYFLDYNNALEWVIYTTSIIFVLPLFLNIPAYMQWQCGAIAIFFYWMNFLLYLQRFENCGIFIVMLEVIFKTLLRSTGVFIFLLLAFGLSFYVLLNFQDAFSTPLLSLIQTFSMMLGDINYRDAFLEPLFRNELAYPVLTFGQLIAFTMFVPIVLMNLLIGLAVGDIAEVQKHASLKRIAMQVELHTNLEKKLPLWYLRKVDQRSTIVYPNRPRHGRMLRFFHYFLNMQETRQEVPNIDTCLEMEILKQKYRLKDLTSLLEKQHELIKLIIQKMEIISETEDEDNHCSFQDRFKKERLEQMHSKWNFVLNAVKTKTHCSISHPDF

CC[C@@H](O)/C=C/C=C\C[C@@H](O)/C=C/C=C/C=C\[C@@H](O)CCCC(=O)O [RvE1, Resolvin E1]
Capsaicin-induced sEPSC frequency increase (TRPV1 [1]; 1 ng/ml): selectively inhibited | Capsaicin-induced nocifensive behaviors (CD1 mice [2]): selectively inhibited | Effect on TRPA1 currents (TRPA1 [3]): did not inhibit

CC/C=C\C/C=C\C/C=C\C/C=C\C/C=C\CCCC(=O)O [EPA, eicosapentaenoic acid, reference compound]
AITC-induced pain (CD1 mice [4]): but not AITC-induced pain | Capsaicin-induced pain (CD1 mice [2]): inhibited | Effect on TRPA1 currents (TRPA1 [3]): without affecting

CC/C=C\C/C=C\C/C=C\C/C=C\C/C=C\C/C=C\CCC(=O)O [DHA, docosahexaenoic acid, reference compound]
AITC-induced pain (CD1 mice [4]): but not AITC-induced pain | Capsaicin-induced pain (CD1 mice [2]): inhibited | Effect on TRPA1 currents (TRPA1 [3]): without affecting

CC/C=C\C[C@H](O)[C@H](O)/C=C/C=C/C=C\C=C\[C@@H](O)C/C=C\CCC(=O)O [RvD2, Resolvin D2]
Inhibition of TRPV1 current under intracellular GDPβS (TRPV1 [5]; [14]): completely blocked | Effect on TRPV1 current after pertussis toxin pretreatment (TRPV1 [5]; [15]): could not alter | TRPV1 IC50 expressed (TRPV1 [5]; [16]): 0.04 ng/mL | IC50 (TRPV1 [5]; [16]): 0.1 ± 0.01 nM | LTP of C-fiber-evoked field potentials [6]: completely reversed | Capsaicin-induced increase in sEPSC frequency (TRPV1 [1]; 0.1 and 1 ng/ml): does-dependently blocked | Basal sEPSC amplitude [7]: altered neither | Basal sEPSC frequency [7]: altered neither | AITC-induced nocifensive behaviors (CD1 mice [4]): significantly reduced | Capsaicin-induced nocifensive behaviors (CD1 mice [2]): significantly reduced | CFA-induced increase in sEPSC amplitude [8]: abolished | CFA-induced increase in sEPSC frequency [8]: abolished | Inhibition of TRPA1 current under intracellular GDPβS (TRPA1 [3]; [14]): completely blocked | Effect on TRPA1 current after pertussis toxin pretreatment (TRPA1 [3]; [15]): could not alter | IC50 (TRPA1 [3]): 2 nM and 2.1 nM | CRG-induced heat hyperalgesia (CD1 mice [9]): largely prevented | CRG-induced mechanical allodynia (CD1 mice [9]): largely prevented | CRG-induced paw edema (CD1 mice [9]; data not shown): reduced | AITC-induced increase in sEPSC frequency (TRPA1 [10]; 0.1 and 1 ng/ml): does-dependently blocked | Antinociceptive action in formalin test (CD1 mice [11]): significant antinociceptive action | Motor function in the Rota-rod test (CD1 mice [12]): Neither did this treatment affect | CFA-induced heat hyperalgesia (CD1 mice [13]): effectively reduced | Duration of reduction of CFA-induced heat hyperalgesia and mechanical allodynia (CD1 mice [13]): > 3 h | CFA-induced mechanical allodynia (CD1 mice [13]; data not shown): effectively reduced

CC/C=C\C[C@H](O)/C=C/C=C\C=C\C=C\[C@@H](O)[C@@H](O)C/C=C\CCC(=O)O [RvD1, Resolvin D1]
Effect on TRPV1 currents (TRPV1 [5]; even at high concentrations): no effect | IC50 (TRPV1 [5]; [16]): > 26.6 nM | AITC-induced nocifensive behaviors (CD1 mice [4]): selectively inhibited | IC50 (TRPA1 [3]): 9 nM and 8.5 nM | AITC-induced sEPSC frequency increase (TRPA1 [10]; 10 ng/ml): selectively inhibited
